The results in this text go back to paper PMC9389373 (RSC Advances, 2022).

Each structure is given as a SMILES string.

For one experiment, the system named is MCF-7. In words: MTT cytotoxicity assay, MCF-7. Type of experiment: cell-based. As to conditions: Homo sapiens, MCF7, read-out: IC50, μM MCF-7. The procedure, abridged:
(§1)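 Cells came from the National Cancer Institute, Cairo, and were grown in RPMI-1640 with L-glutamine, 10% FBS and 1% penicillin-streptomycin at 37 °C, 5% CO2. Plated in triplicate in 96-well plates (5 × 10^4 cells). Next day, exposed to test compound at 0.01, 0.1, 1, 10 and 100 μM (48 h stated for MDA-MB-231 and MCF-10A). MTT added for 3 h; absorbance read; viability relative to control; IC50 derived.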

The subject of a further experiment is MDA-MB-231. In words: MTT cytotoxicity assay, MDA-MB-231. Type of experiment: cell-based. Conditions: read-out: IC50, μM MDA-MB-231, average of three independent trials. A digest of the protocol: as §1
A general note: Tetrazolium dyes change colour on reduction, which living cells bring about.

Another experiment has as its target EGFR (Homo sapiens, UniProt P00533). The experiment is described as follows: EGFR inhibition, ADP-Glo kinase assay. Type of experiment: biochemical.
In a further experiment the target is PARP-1 (Homo sapiens, UniProt P09874). The experiment is described as follows: PARP-1 enzyme inhibition assay. Type of experiment: biochemical.
Chain of PARP-1 (P09874 whole entry): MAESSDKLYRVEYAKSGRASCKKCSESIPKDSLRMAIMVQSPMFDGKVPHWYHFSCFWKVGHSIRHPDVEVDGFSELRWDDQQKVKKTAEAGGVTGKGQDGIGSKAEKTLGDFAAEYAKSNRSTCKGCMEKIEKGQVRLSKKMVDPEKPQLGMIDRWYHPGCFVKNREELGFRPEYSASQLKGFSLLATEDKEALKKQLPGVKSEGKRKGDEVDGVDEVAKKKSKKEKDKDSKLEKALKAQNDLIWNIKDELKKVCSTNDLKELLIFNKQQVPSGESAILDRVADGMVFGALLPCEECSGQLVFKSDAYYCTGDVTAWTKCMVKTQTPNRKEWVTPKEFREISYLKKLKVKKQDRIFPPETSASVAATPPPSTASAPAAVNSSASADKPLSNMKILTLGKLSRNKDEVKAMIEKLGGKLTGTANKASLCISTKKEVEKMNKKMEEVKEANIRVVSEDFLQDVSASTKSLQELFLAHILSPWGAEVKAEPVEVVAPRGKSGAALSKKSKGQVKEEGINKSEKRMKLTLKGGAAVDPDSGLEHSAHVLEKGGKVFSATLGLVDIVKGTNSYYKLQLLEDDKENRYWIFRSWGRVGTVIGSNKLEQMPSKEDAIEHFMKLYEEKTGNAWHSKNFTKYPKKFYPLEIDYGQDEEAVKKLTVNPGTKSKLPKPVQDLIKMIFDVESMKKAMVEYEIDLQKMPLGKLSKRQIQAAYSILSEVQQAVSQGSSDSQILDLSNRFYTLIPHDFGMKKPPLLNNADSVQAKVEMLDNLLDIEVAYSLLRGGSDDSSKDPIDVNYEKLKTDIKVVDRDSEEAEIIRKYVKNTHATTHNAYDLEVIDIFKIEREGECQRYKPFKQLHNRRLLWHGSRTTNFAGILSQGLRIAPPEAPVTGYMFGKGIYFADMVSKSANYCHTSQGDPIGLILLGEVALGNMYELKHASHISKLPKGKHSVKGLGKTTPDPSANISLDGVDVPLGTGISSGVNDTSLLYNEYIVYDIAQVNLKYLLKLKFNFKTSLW
Experiment [1] deals with MDA-MB-231 cells. The experiment is described as follows: DNA-aided cell cycle analysis by flow cytometry. Type of experiment: cell-based. Conditions: 8i at 0.12 μM, 48 h; control 9.83%. For orientation: In flow cytometry, cells or beads pass a laser one at a time.
For another experiment, the system named is MCF-10A. The experiment is described as follows: MTT cytotoxicity assay, normal breast cells MCF-10A. Type of experiment: cell-based. As to conditions: Homo sapiens. The procedure, abridged: as §1
Experiment [2] relates to MDA-MB-231 cells. In words: Annexin V/PI staining flow cytometry, apoptosis-necrosis assessment. Type of experiment: cell-based. As to conditions: 8i at 0.12 μM, 48 h. A digest of the protocol:
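MDA-MB-231 cells seeded overnight in 6-well plates (3–5 × 10^5 cells/well), then exposed to test compound for 48 h. Stained 30 min in the dark in Annexin binding buffer (25 mM CaCl2, 1.4 M NaCl, 0.1 M Hepes/NaOH, pH 7.4) with Annexin V-FITC (1:100) and PI (10 μg mL−1). Analysed by flow cytometry: Q1 necrosis, Q2 late apoptosis, Q4 early apoptosis.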

In experiment [3] the test system is MDA-MB-231 cells. In words: RT-PCR gene expression of apoptosis-related genes. Type of experiment: cell-based. As to conditions: 8i at 0.12 μM, 48 h, untreated control = 1.
Setting [4] is: five concentrations, sigmoidal nonlinear regression.

Chain of EGFR (P00533 25-1210): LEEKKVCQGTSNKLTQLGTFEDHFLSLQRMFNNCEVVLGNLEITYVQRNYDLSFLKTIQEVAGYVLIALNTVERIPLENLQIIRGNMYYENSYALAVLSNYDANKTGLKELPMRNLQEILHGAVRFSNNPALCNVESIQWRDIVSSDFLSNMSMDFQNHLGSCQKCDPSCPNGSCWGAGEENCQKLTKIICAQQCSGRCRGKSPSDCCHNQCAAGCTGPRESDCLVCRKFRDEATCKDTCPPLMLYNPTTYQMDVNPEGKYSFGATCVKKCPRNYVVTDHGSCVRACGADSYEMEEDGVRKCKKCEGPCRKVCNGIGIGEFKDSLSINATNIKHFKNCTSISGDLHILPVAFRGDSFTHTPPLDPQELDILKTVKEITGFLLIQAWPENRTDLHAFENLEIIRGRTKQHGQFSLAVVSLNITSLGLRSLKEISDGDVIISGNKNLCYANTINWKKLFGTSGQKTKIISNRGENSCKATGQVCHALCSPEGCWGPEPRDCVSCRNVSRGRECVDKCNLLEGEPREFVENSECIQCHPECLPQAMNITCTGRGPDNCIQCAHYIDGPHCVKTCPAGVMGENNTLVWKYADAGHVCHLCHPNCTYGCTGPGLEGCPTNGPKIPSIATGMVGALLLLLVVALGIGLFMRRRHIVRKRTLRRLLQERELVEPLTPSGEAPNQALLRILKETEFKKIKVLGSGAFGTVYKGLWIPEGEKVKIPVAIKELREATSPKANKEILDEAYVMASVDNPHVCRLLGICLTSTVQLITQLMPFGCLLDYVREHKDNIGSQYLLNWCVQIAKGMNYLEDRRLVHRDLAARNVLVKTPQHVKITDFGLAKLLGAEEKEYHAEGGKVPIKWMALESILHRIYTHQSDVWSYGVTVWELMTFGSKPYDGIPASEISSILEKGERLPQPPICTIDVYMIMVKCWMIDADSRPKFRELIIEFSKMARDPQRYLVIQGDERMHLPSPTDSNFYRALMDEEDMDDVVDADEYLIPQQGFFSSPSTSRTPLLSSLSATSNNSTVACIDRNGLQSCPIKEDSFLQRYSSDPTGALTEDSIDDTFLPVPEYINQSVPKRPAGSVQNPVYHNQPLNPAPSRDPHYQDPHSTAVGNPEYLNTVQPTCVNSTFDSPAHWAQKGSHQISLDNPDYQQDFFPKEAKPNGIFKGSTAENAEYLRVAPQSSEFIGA

In general, IC50 refers to the concentration at which inhibition is half-maximal. Consider `O=C(COc1ccc(C2=Nn3c(nnc3-c3ccccc3)SC2)cc1)NCCCCNC(=O)COc1ccc(C2=Nn3c(nnc3-c3ccccc3)SC2)cc1` [8j, N,N′-(Butane-1,4-diyl)bis(2-(4-(3-phenyl-7H-[1,2,4]triazolo[3,4-b][1,3,4]thiadiazin-6-yl)phenoxy)acetamide)], for which, in the experiment on MCF-7, the IC50 stood at 14.9 µM.
Take `Cc1nnc2n1N=C(c1ccccc1OCC(=O)NCCNC(=O)COc1ccccc1C1=Nn3c(C)nnc3SC1)CS2` [8d, N,N′-(Ethane-1,2-diyl)bis(2-(2-(3-methyl-7H-[1,2,4]triazolo[3,4-b][1,3,4]thiadiazin-6-yl)phenoxy)acetamide)]: the IC50 is 2.14 µM in the experiment on MCF-7, 0.421 µM in the experiment with MDA-MB-231, 0.124 µM against EGFR and 0.0199 µM against PARP-1. Moreover, the “IC50, nM EGFR” value at EGFR (setting [4]) is “poor inhibitory activities”. Further, the “IC50, nM PARP-1” value against PARP-1 (setting [4]) is “poor inhibitory activities”.
`O=C(COc1ccccc1-c1cnc2ccccc2n1)NCCNC(=O)COc1ccccc1-c1cnc2ccccc2n1` [10c, N,N′-(Ethane-1,2-diyl)bis(2-(2-(quinoxalin-2-yl)phenoxy)acetamide)]: the IC50 in the experiment with MCF-7 turned out to be 7.61 µM.
In the case of `O=C(COc1ccc(-c2cnc3ccccc3n2)cc1)NCCNC(=O)COc1ccc(-c2cnc3ccccc3n2)cc1` [10a, N,N′-(Ethane-1,2-diyl)bis(2-(4-(quinoxalin-2-yl)phenoxy)acetamide)], the values for the IC50 with MCF-7 and in the experiment on MDA-MB-231 were 32 µM and no less than 50 µM, respectively.
As to `O=C(COc1ccc(C2=Nn3c(nnc3-c3ccccc3)SC2)cc1)NCCNC(=O)COc1ccc(C2=Nn3c(nnc3-c3ccccc3)SC2)cc1` [8a, N,N′-(Ethane-1,2-diyl)bis(2-(4-(3-phenyl-7H-[1,2,4]triazolo[3,4-b][1,3,4]thiadiazin-6-yl)phenoxy)acetamide)], the IC50 in the experiment with MCF-7 was no less than 50 µM.
With `O=C(COc1ccc(C2=Nn3c(Cc4ccccc4)nnc3SC2)cc1)NCCNC(=O)COc1ccc(C2=Nn3c(Cc4ccccc4)nnc3SC2)cc1` [8b, N,N′-(Ethane-1,2-diyl)bis(2-(4-(3-benzyl-7H-[1,2,4]triazolo[3,4-b][1,3,4]thiadiazin-6-yl)phenoxy)acetamide)], in the experiment with MCF-7, the IC50 was 26.1 µM.
Same read-out and setting: as for `O=C(COc1ccc(C2=Nn3c(nnc3-c3ccccc3)SC2)cc1)NCCCNC(=O)COc1ccc(C2=Nn3c(nnc3-c3ccccc3)SC2)cc1` [8e, N,N′-(Propane-1,3-diyl)bis(2-(4-(3-phenyl-7H-[1,2,4]triazolo[3,4-b][1,3,4]thiadiazin-6-yl)phenoxy)acetamide)], the figure is 12.7 µM.
On to `O=C(COc1ccccc1C1=Nn2c(Cc3ccccc3)nnc2SC1)NCCCNC(=O)COc1ccccc1C1=Nn2c(Cc3ccccc3)nnc2SC1` [8h, N,N′-(Propane-1,3-diyl)bis(2-(2-(3-benzyl-7H-[1,2,4]triazolo[3,4-b][1,3,4]thiadiazin-6-yl)phenoxy)acetamide)], for which the IC50 is 21.1 µM with MCF-7 and no less than 50 µM in the experiment with MDA-MB-231.
Taken in the same sequence, the figures for `O=C(COc1ccc(-c2cnc3ccccc3n2)cc1)NCCCNC(=O)COc1ccc(-c2cnc3ccccc3n2)cc1` [10d, N,N′-(Propane-1,3-diyl)bis(2-(4-(quinoxalin-2-yl)phenoxy)acetamide)] were 23.2 µM and no less than 50 µM.
On to `O=C(COc1ccccc1C1=Nn2cnnc2SC1)NCCCCNC(=O)COc1ccccc1C1=Nn2cnnc2SC1` [8l, N,N′-(Butane-1,4-diyl)bis(2-(2-(7H-[1,2,4]triazolo[3,4-b][1,3,4]thiadiazin-6-yl)phenoxy)-acetamide)], for which the IC50 was found to be 5.31 µM in the experiment with MCF-7, 0.0789 µM on EGFR and 0.00687 µM against PARP-1.
As to `O=C(COc1ccccc1C1=Nn2c(nnc2-c2ccccc2)SC1)NCCCNC(=O)COc1ccccc1C1=Nn2c(nnc2-c2ccccc2)SC1` [8g, N,N′-(Propane-1,3-diyl)bis(2-(2-(3-phenyl-7H-[1,2,4]triazolo[3,4-b][1,3,4]thiadiazin-6-yl)phenoxy)acetamide)], the IC50 with MCF-7 was found to be 11.2 µM.
Still for that read-out and setting: as for `Cc1cc2ncc(-c3ccc(OCC(=O)NCCNC(=O)COc4ccc(-c5cnc6cc(C)c(C)cc6n5)cc4)cc3)nc2cc1C` [10b, N,N′-(Ethane-1,2-diyl)bis(2-(4-(6,7-dimethylquinoxalin-2-yl)phenoxy)acetamide)], the figure is no less than 50 µM.
For the compound `O=C(COc1ccccc1C1=Nn2c(nnc2-c2ccccc2)SC1)NCCCCNC(=O)COc1ccccc1C1=Nn2c(nnc2-c2ccccc2)SC1` [8k, N,N′-(Butane-1,4-diyl)bis(2-(2-(3-phenyl-7H-[1,2,4]triazolo[3,4-b][1,3,4]thiadiazin-6-yl)phenoxy)acetamide)], in the experiment with MCF-7, the IC50 came to 13.1 µM.
The same measure, in the same setting: as for `Cc1cc2ncc(-c3ccccc3OCC(=O)NCCCCNC(=O)COc3ccccc3-c3cnc4cc(C)c(C)cc4n3)nc2cc1C` [10e, N,N′-(Butane-1,4-diyl)bis(2-(2-(6,7-dimethylquinoxalin-2-yl)phenoxy)acetamide)], the figure is 31.2 µM.
On the same count and under the same terms, as for `C#Cc1cccc(Nc2ncnc3cc(OCCOC)c(OCCOC)cc23)c1` [Erlotinib, reference compound], the figure is 0.32 µM; as for `Cc1nnc2n1N=C(c1ccc(OCC(=O)NCCCNC(=O)COc3ccc(C4=Nn5c(C)nnc5SC4)cc3)cc1)CS2` [8f, N,N′-(Propane-1,3-diyl)bis(2-(4-(3-methyl-7H-[1,2,4]triazolo[3,4-b][1,3,4]thiadiazin-6-yl)phenoxy)acetamide)], 7.12 µM.
Consider `O=C(COc1ccccc1C1=Nn2c(nnc2-c2ccccc2)SC1)NCCNC(=O)COc1ccccc1C1=Nn2c(nnc2-c2ccccc2)SC1` [8c, N,N′-(Ethane-1,2-diyl)bis(2-(2-(3-phenyl-7H-[1,2,4]triazolo[3,4-b][1,3,4]thiadiazin-6-yl)phenoxy)acetamide)], for which the IC50 with MCF-7 came to 16.1 µM.
As usually defined, the inhibition is the share of the control response that was lost under treatment. As to `Cc1nnc2n1N=C(c1ccccc1OCC(=O)NCCCNC(=O)COc1ccccc1C1=Nn3c(C)nnc3SC1)CS2` [8i, N,N′-(Propane-1,3-diyl)bis(2-(2-(3-methyl-7H-[1,2,4]triazolo[3,4-b][1,3,4]thiadiazin-6-yl)phenoxy)acetamide)], the “cell population at G2/M” value in the experiment on MDA-MB-231 cells [1] amounted to 24.04%. Besides, the IC50 in the experiment with MCF-7 was found to be 1.31 µM. Moreover, the IC50 in the experiment on MCF-10A (48 h, read-out: IC50 MCF-10A) came to 52.4 µM. The inhibition at 100 µM in the experiment on MCF-10A (read-out: cell inhibition) is roughly 90%. Moreover, in the experiment with MDA-MB-231 cells [2], the “necrosis, fold compared to control” value was 3.14 fold and the “total apoptosis, fold compared to control” value is listed as 38 fold. Moreover, the “late apoptosis (Q2)” value in the experiment with MDA-MB-231 cells [2] (control 0.18%) is recorded as 19.51%. Moreover, in the experiment with MDA-MB-231 cells [2] (control 0.63%), the “early apoptosis (Q4)” value is 11.23%. For the same compound, the “total apoptotic cell death” value with MDA-MB-231 cells [2] (control 0.81%) was determined as 30.74%. Further, in the experiment on MDA-MB-231 cells [2] (control 1.3%), the “necrosis (Q1)” value stood at 4.08%. Further, in the experiment on MDA-MB-231 cells [3] (decrease), the “Bcl-2 gene level, fold change” value came to 0.35 fold. Moreover, in the experiment on MDA-MB-231 cells [3] (increase), the “Bax gene level, fold change” value was 4.46 fold; the “P53 gene level, fold change” value was determined as 4.8 fold; the “caspase-3 gene level, fold change” value is 3.9 fold; the “caspase-8 gene level, fold change” value is listed as 6.36 fold. Further, in the experiment with MDA-MB-231 cells [3] (increase), the “caspase-9 gene level, fold change” value worked out at 2.9 fold. Also, the IC50 against EGFR was 0.0647 µM.
